The text below walks through data of ChEMBL document CHEMBL1122609, “N-allyl analogues of phencyclidine: chemical synthesis and pharmacological properties” (J Med Chem, 1984).

In general, ED50 refers to the dose at which the effect has come halfway, by size or by number of responders. A higher ED50 goes with a need for a large dose. Usually Kd stands for a measure of binding affinity in units of concentration. Read a high Kd as lower affinity. Usually LD50 stands for the dose expected to kill half of the subjects tested. A low value points to a more toxic substance.

The species entered for data set [1] is Mus musculus. The experiment in a line: Relative potency was determined using mouse platform test of Coughenour et al. The data set is classed as functional. A digest of the protocol:
(§1)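 Male HAP ICR Swiss mice, 25-30 g, pre-screened for passing. Dosing ip in 0.9% NaCl as a solution or fine suspension, 0.01 mL/g, 4-6 doses, six mice per dose, repeated on 2-4 more days. Platform rotated 180° at 5-120 min. Falling, or failing to climb within 60 s, scored.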

The species entered for data set [2] is Mus musculus. The experiment in a line: Effective dose for the degree of motor incoordination in untrained mice. It counts as functional. A digest of the protocol:
as §1

A short description of data set [3]: Ratio of failed to the tested was reported at dose 19.0 umol/kg (experiment 2); out of 6. The data set is classed as functional.
The nature of data set [4]: Ratio of failed to the tested was reported at dose 16.0 umol/kg (experiment 1); out of 6. The data set is classed as functional.
The target in data set [5] is Muscarinic acetylcholine receptor. The experiment in a line: Dissociation constant towards Muscarinic acetylcholine receptor was determined by using [3H]4NMPB as radioligand. The data set is classed as protein assay. A digest of the protocol: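 Competition binding with [3H]-4NMPB in the S1 supernatant of mouse-brain homogenate, with and without test compound at various concentrations. Nonspecific binding determined and subtracted. KD calculated from the difference in binding.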

Data set [6] relates to Mus musculus. The experiment in a line: Percent failing the test was reported at dose 13.2 umol/kg (experiment 1). It counts as functional.
The nature of data set [7]: Ratio of half life (protection) to the control was reported at a concentration 4*10e-5 M. The data set is classed as ADME. In short, it runs like this:
(§2)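 Horse-serum BChE (3 units/mg), Ellman method: 0.025 unit with acetylthiocholine 1.87 × 10^-3 M in 0.1 M phosphate buffer pH 7.4 at 25 °C, absorbance at 412 nm followed over time. Enzyme preincubated 3 min with test compound. DFP 2.5 × 10^-8 M then added. Aliquots assayed for residual activity at various times. Pseudo-first-order constant used to obtain k2 = ln(A0/At)/([I]t).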

Data set [8] has as its system Mus musculus. The experiment in a line: Lethal dose (LD50) determined by the Litchfield and Wilcoxon method was reported. The data set is classed as functional. In short, it runs like this:
(§3)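 Male HAP ICR Swiss mice, 25-35 g, in groups of six, given ip doses. Deaths counted at 24 h after injection. LD50 estimated by Litchfield–Wilcoxon probit analysis, as for ED50.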

The nature of data set [9]: Ratio of half life (protection) to the control was reported at a concentration 8*10e-6 M. It counts as ADME. In short, it runs like this: as §2
In data set [10] the test system is Mus musculus. The experiment in a line: Percent failing the test was reported at dose 9.60 umol/kg (experiment 2). The data set is classed as functional.
Data set [11] can be described thus: Ratio of half life (protection) to the control was reported at a concentration 0 M. It counts as ADME. A digest of the protocol: as §2
The species entered for data set [12] is Mus musculus. The experiment in a line: Acute toxicity relative to PCP was reported. The conditions noted are these: in vivo. It counts as organism-based.
A short description of data set [13]: Ratio of half life (protection) to the control was reported at a concentration 4*10e-6 M. The data set is classed as ADME. A digest of the protocol:
as §2

The nature of data set [14]: Ratio of half life (protection) to the control was reported at a concentration 4*10e-7 M. It counts as ADME. In short, it runs like this: as §2
Data set [15] is described as follows: Ratio of half life (protection) to the control was reported at a concentration 9*10e-7 M. The data set is classed as ADME. A digest of the protocol:
as §2

Data set [16] is described as follows: Ratio of failed to the tested was reported at dose 29.0 umol/kg (experiment 2); out of 6. It counts as functional.
The nature of data set [17]: Ratio of failed to the tested was reported at dose 26.0 umol/kg (experiment 1); out of 6. It counts as functional. A digest of the protocol:
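Male HAP ICR Swiss mice (20-30 g), six per group, pre-screened on the platform test. An N-allyl analogue in 0.9% NaCl was given ip, and PCP ip followed 5 min later. The platform was rotated 180° within 10 s, and mice were scored over 60 s for falling off or reaching the top. Testing was at 5-120 min post-injection. The read-out was the number failing out of the number tested.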

Data set [18] can be described thus: Ratio of failed to the tested was reported at dose 15.2 umol/kg (experiment 2); out of 12. The data set is classed as functional.
Data set [19] in a line: Ratio of failed to the tested was reported at dose 12.4 umol/kg (experiment 1); out of 12. It counts as functional.
The nature of data set [20]: Ratio of half life (protection) to the control was reported at a concentration 2*10e-6M. The data set is classed as ADME. In short, it runs like this:
(§4)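 Horse serum BChE (0.5 unit/mL) was incubated 3 min with the compound, then DFP was added at 2.5 × 10^-8 M, 25 °C. Residual activity was measured in aliquots over time by the Ellman method: acetylthiocholine 1.87 × 10^-3 M, 0.1 M phosphate pH 7.4, absorbance at 412 nm. Inactivation was fitted as pseudo-first-order.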

Data set [21] can be described thus: Ratio of half life (protection) to the control was reported at a concentration 3*10e-6 M. It counts as ADME. A digest of the protocol:
as §4

Data set [22] is filed under the species Mus musculus. The experiment in a line: Compound was evaluated for acute toxicity relative to PCP. It counts as organism-based. The conditions noted are these: in vivo.
Data set [23] deals with Mus musculus. The experiment in a line: Percent failing the test was reported at dose 9.60 umol/kg (experiment 1). It counts as functional.
The nature of data set [24]: Ratio of failed to the tested was reported at dose 13.2 umol/kg (experiment 1); out of 6. The data set is classed as functional. In short, it runs like this:
(§5)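 Male HAP ICR Swiss mice (20-30 g) pre-screened on the mouse platform test. PCP was given ip in 0.9% NaCl (0.01 mL/g). The platform was rotated 180° within 10 s, and mice were scored over 60 s for falling off, failing to reach the top, or reaching the top. Testing was at 5-120 min post-injection. The read-out was the number failing out of the number tested.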

Data set [25] in a line: Ratio of failed to the tested was reported at dose 9.60 umol/kg (experiment 2); out of 6. The data set is classed as functional.
Data set [26] is filed under the species Mus musculus. The experiment in a line: Compound was evaluated for acute toxicity relative to compound PCP. It counts as organism-based. The conditions noted are these: in vivo.
Data set [27] has as its system Mus musculus. The experiment in a line: Compound was evaluated for lethal dose (LD50) by the Litchfield and Wilcoxon method. It counts as functional. In short, it runs like this:
as §3

Data set [28] is described as follows: Ratio of failed to the tested was reported at dose 9.60 umol/kg (experiment 2); out of 24. The data set is classed as functional. A digest of the protocol: as §5

`C=CCN(C)C1(c2ccccc2)CCCCC1` yielded a Relative potency in the data set filed under Mus musculus [1] of 0.41. This molecule also had an ED50 in the data set filed under Mus musculus [2] of 27.2 µmol/kg. The Ratio in [3] is recorded as 6; in data set [4], 6; in [7], 7.76; in [9] it was 2.21; in data set [11], 1; in data set [13], 2.15. Besides, in data set [5], the Kd came to 15 µM. Further, the Activity with Mus musculus [6] and in the data set with Mus musculus [10] was 100% each time. Also, the LD50 with Mus musculus [8] stood at 516 µmol/kg. For the same molecule, the Acute toxicity in the data set listed under Mus musculus [12] is 0.5.

Take `C=CCN(CC=C)C1(c2ccccc2)CCCCC1`: the Ratio stood at 1.18 in [14]; 2.12 in data set [15]; 6 in [16]; 6 in data set [17]; 1 in data set [11]; 5.89 in [13]. This molecule also registered a Relative potency in the data set listed under Mus musculus [1] of 0.27. In the data set listed under Mus musculus [2], this molecule had an ED50 of 35.6 µmol/kg. In addition, the Kd in data set [5] came out at 25 µM. Moreover, the Activity in the data set on Mus musculus [6] and in the data set with Mus musculus [10] was 100% in each case.

For `C=CCN(CC)C1(c2ccccc2)CCCCC1`, the Ratio in data set [14] worked out at 1.33; in data set [18], 10; in data set [19] it was 10; in [9] it was 1.71; in data set [11], 1; in data set [13], 5.11. In the data set listed under Mus musculus [1], this molecule came in with a Relative potency of 0.42. In addition, it took a dose of 22.6 µmol/kg to reach the 50% effect level in the data set listed under Mus musculus [2] (ED50). Moreover, the Kd in [5] worked out at 14 µM. Besides, the Activity with Mus musculus [6] and in the data set on Mus musculus [10] was 83% each time. The LD50 in the data set on Mus musculus [8] is 441 µmol/kg. Also, in the data set listed under Mus musculus [12], the Acute toxicity is recorded as 0.59.

Consider `C=CCNC1(c2ccccc2)CCCCC1`, for which the Ratio in data set [20] is listed as 1.22; in data set [21], 1.71; in data set [24], 6; in [9], 2.35; in data set [11] it was 1; in [25], 5. Further, the Ratio in data set [13] worked out at 2.61. The molecule also showed an Acute toxicity in the data set filed under Mus musculus [22] of 0.75. This molecule returned a Relative potency in the data set listed under Mus musculus [1] of 0.55. For the same molecule, in the data set filed under Mus musculus [2], it took a dose of 20.4 µmol/kg to reach the 50% effect level (ED50). For the same molecule, in data set [5], the Kd was 70 µM. Also, the Activity in the data set on Mus musculus [23] is on record as 83%; with Mus musculus [6] it was 100%. The LD50 in the data set on Mus musculus [8] came out at 344 µmol/kg.

`CCNC1(c2ccccc2)CCCCC1` [ETICYCLIDINE]: the Ratio in data set [14] is reported as 0.95; in [9], 2.52; in data set [11], 1; in data set [13], 2.6.

Regarding `c1ccc(C2(N3CCCCC3)CCCCC2)cc1` [PHENCYCLIDINE], the Ratio in data set [14] was determined as 1.26; in data set [24], 2; in data set [9] it was 1.73; in data set [28] it was 11; in data set [11] it was 1; in [13], 4.48. Further, the Relative potency in the data set listed under Mus musculus [1] is 1. Also, the ED50 in the data set filed under Mus musculus [2] was 9.6 µmol/kg. The molecule further yielded a Kd in data set [5] of 9.1 µM. This molecule also returned an Acute toxicity in the data set filed under Mus musculus [26] of 1. The Activity is 33.3% in the data set with Mus musculus [6] and 45.8% in the data set with Mus musculus [10]. Moreover, the LD50 in the data set with Mus musculus [27] is 258 µmol/kg.
